# PMC3597129 (The Journal of antimicrobial chemotherapy, 2008)
# Read-outs that look alike come from different tables or passages of the source.
# How the values were obtained:
# [1] = 2NN study, cited from earlier work
# [2] = Population pharmacokinetic model fitted to each study site separately; assay type: in vivo, human; conditions: split model, 1600/100 mg once daily; for Population predictions CL/F / Population predictions V/F: typical 70 kg male
# In short: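 UK sampling: pre-dose to 12 h (24 h if once daily). Thailand: pre-dose to 24 h, 10–15 g fat meal. Plasma from heparinized blood was frozen at −70°C and assayed by HPLC-MS/MS or HPLC-UV. Nonlinear mixed-effects modelling used FO estimation; individual estimates were Bayesian post hoc.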
# [3] = for Individual predictions V/F / Population predictions V/F: 1600/100 mg once daily; for Population predictions V/F: typical 70 kg male
# [4] = healthy volunteers, Phase I studies; cited from earlier work
smiles,measurement,setting,value
Cc1ccnc2c1NC(=O)c1cccnc1N2C1CC1 [nevirapine],higher clearance compared with Thai and South African individuals,[1]; South American HIV patients,~ 11%
same,higher clearance compared with Thai and South African individuals,[1]; Western HIV patients,~28%
CC(C)(C)NC(=O)[C@@H]1C[C@@H]2CCCC[C@@H]2CN1C[C@@H](O)[C@H](Cc1ccccc1)NC(=O)[C@H](CC(N)=O)NC(=O)c1ccc2ccccc2n1 [saquinavir],Individual predictions CL/F,[2]; Thailand,22.8 L/h
same,Individual predictions V/F,[2]; Thailand,184.1 L
same,Population predictions CL/F,[2]; Thailand,26.7 L/h
same,Population predictions V/F,[2]; Thailand,245.9 L
same,Individual predictions CL/F,[2]; UK,79.4 L/h
same,Individual predictions V/F,[2]; UK,278.8 L
same,Population predictions CL/F,[2]; UK,89.0 L/h
same,Population predictions V/F,[2]; UK,313.5 L
same,Individual predictions CL/F,[2]; Uganda,59.0 L/h
same,Individual predictions V/F,[2]; Uganda,400.2 L
same,Population predictions CL/F,[2]; Uganda,49.8 L/h
same,Population predictions V/F,[2]; Uganda,421.0 L
same,"observed trough concentrations below target (MEC 0.1 mg/L), number","[3]; both, human, in vivo",65
same,decrease in F,[3]; fasted state compared with standardized meal,~ 40%
same,D1 (duration of zero-order input),[3]; full model,3.08 h
same,IIV CL/F,[3]; full model,41.4%
same,IIV D1,[3]; full model,17.8%
same,IIV V/F,[3]; full model,41.6%
same,IIV lag-time,[3]; full model,46.8%
same,IOV CL/F,[3]; full model,57.3%
same,IOV V/F,[3]; full model,37.3%
same,Lag-time,[3]; full model,0.57 h
same,Residual error additive,[3]; full model,0.26 mg/L
same,Residual error proportional,[3]; full model,34.3%
same,V/F,"[3]; full model, 1000/100 mg bid evening dose",545 L
same,V/F,"[3]; full model, 1000/100 mg bid morning dose",324 L
same,V/F,"[3]; full model, 1600/100 mg qd",324 L
same,V/F,"[3]; full model, 1600/100 mg qd Thailand",379 L
same,V/F,"[3]; full model, 1600/100 mg qd Uganda",332 L
same,V/F,"[3]; full model, 2000/100 mg qd",324 L
same,Individual predictions V/F,"[3]; full model, Thailand",195.4 L
same,Population predictions V/F,"[3]; full model, Thailand",371.1 L
same,Individual predictions V/F,"[3]; full model, UK",272.9 L
same,Population predictions V/F,"[3]; full model, UK",317.2 L
same,Individual predictions V/F,"[3]; full model, Uganda",521.2 L
same,Population predictions V/F,"[3]; full model, Uganda",325.1 L
same,increase in F,[3]; high-fat meal (66 g fat) compared with standardized meal,~ 80%
same,bioavailability F,[4],0.039
